In ChEMBL document CHEMBL1146100, “Refinement of the benzodiazepine receptor site topology by structure-activity relationships of new N-(heteroarylmethyl)indol-3-ylglyoxylamides” (J Med Chem, 2006):

Assays:
[1] = target: GABA-A receptor; anion channel; test: Displacement of [3H]flumazenil from GABA-A receptor in bovine brain membranes; assay type: cell membranes, Bos taurus
[2] = target: GABA-A receptor; alpha-1/beta-2/gamma-2 (Rattus norvegicus, UniProt P18508+P62813+P63138); test: Displacement of [3H]flumazenil from rat GABA-Aalpha1 receptor plus beta-2-gamma-2 in HEK293 cells; assay type: cell-based
Method in brief: (§1)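 Membranes from HEK293 cells stably expressing rat GABA-A subtypes (37 °C, 5% CO2, DMEM/F-12 with 10% FBS). Cells harvested, homogenized in 10 mM potassium phosphate pH 7.4, centrifuged at 48 000g for 30 min at 4 °C, washed twice, resuspended in the same buffer plus 100 mM KCl. Incubated with 1-2 nM [3H]flumazenil for 1 h at 4 °C to equilibrium. Nonspecific binding defined with 10^-5 M diazepam.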

[3] = target: GABA A receptor alpha-5/beta-3/gamma-2 (Rattus norvegicus) (UniProt P18508+P19969+P63079); test: Inhibition of [3H]flumazenil binding to rat GABA-Aalpha5 receptor plus beta-3-gamma-2 at 10 uM in HEK293 cells; assay type: cell-based
[4] = target: GABA A receptor alpha-2/beta-2/gamma-2 (Rattus norvegicus, UniProt P18508+P23576+P63138); test: Displacement of [3H]flumazenil from rat GABA-Aalpha2 receptor plus beta-2-gamma-2 in HEK293 cells; assay type: cell-based; method in brief: as §1
[5] = target: GABA A receptor alpha-2/beta-2/gamma-2 (Rattus norvegicus) (UniProt P18508+P23576+P63138); test: Inhibition of [3H]flumazenil binding to rat GABA-Aalpha2 receptor plus beta-2-gamma-2 at 10 uM in HEK293 cells; assay type: cell-based
[6] = target: GABA A receptor alpha-5/beta-3/gamma-2 (Rattus norvegicus, UniProt P18508+P19969+P63079); test: Displacement of [3H]flumazenil from rat GABA-Aalpha5 receptor plus beta-3-gamma-2 in HEK293 cells; assay type: cell-based; method in brief: as §1
GABA A receptor alpha-5/beta-3/gamma-2, sequence (P18508 whole entry): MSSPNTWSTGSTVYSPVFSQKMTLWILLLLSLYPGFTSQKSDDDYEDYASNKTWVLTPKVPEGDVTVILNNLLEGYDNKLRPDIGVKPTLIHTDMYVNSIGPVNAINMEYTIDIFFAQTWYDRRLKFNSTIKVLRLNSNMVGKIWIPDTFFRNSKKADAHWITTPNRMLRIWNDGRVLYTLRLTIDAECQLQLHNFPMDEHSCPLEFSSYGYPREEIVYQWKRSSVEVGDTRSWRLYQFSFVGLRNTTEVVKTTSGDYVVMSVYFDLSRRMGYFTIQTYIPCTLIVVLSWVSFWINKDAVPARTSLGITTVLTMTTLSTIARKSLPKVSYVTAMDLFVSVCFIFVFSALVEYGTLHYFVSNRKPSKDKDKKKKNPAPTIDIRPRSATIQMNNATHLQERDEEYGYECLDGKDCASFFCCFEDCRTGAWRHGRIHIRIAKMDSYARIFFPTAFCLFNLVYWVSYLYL
GABA A receptor alpha-5/beta-3/gamma-2, sequence (P19969 whole entry): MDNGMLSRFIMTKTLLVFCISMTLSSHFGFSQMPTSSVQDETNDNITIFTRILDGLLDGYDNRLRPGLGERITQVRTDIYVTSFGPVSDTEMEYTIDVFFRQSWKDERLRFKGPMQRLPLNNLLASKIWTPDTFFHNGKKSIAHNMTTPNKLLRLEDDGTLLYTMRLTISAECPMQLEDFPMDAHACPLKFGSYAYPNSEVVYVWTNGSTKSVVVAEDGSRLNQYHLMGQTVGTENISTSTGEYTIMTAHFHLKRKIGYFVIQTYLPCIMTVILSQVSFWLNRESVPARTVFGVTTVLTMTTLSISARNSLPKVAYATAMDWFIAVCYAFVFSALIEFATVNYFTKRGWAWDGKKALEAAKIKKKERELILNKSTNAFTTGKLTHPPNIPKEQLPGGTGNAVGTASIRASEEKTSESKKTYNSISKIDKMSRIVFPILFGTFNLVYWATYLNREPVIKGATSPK
GABA A receptor alpha-5/beta-3/gamma-2, sequence (P63079 whole entry): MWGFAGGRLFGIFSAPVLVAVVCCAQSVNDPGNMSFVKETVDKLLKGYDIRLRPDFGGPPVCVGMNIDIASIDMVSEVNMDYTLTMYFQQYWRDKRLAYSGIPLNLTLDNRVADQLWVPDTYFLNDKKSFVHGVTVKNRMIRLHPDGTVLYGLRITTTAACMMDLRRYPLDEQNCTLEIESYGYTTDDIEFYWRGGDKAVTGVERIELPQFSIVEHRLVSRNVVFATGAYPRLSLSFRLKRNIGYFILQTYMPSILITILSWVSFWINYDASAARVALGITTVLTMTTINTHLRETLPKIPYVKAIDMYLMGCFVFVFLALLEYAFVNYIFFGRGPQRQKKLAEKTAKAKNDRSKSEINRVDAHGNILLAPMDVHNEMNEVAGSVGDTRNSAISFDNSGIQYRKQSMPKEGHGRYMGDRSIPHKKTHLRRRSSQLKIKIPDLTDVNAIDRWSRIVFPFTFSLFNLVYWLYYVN

GABA-A receptor; alpha-1/beta-2/gamma-2, sequence (P18508 whole entry): as the sequence (P18508 whole entry) above
GABA-A receptor; alpha-1/beta-2/gamma-2, sequence (P62813 whole entry): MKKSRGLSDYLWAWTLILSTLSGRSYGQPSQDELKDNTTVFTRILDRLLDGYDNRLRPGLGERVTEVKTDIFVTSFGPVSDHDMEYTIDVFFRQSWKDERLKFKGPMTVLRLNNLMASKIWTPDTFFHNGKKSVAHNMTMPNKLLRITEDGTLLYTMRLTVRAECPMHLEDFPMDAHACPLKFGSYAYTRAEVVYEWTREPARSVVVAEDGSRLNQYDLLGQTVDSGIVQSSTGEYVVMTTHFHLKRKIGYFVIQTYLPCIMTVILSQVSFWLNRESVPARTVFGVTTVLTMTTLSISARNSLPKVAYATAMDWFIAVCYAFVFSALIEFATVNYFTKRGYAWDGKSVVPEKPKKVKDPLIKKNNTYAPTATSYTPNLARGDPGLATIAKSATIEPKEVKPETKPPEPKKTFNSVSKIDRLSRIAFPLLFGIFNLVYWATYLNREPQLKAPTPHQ
GABA-A receptor; alpha-1/beta-2/gamma-2, sequence (P63138 whole entry): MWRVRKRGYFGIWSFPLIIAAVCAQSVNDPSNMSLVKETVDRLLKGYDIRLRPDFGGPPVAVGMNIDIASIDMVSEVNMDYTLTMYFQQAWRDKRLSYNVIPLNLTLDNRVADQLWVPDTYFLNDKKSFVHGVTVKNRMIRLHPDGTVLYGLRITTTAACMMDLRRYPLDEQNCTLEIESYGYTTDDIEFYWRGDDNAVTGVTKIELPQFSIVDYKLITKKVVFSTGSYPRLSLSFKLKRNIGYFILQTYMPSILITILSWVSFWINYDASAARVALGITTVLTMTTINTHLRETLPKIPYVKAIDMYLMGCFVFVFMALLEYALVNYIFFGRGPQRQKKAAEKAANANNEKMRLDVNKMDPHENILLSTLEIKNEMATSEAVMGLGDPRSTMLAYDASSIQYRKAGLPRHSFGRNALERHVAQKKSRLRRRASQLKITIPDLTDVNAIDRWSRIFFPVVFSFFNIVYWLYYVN
GABA A receptor alpha-2/beta-2/gamma-2, sequence (P18508 whole entry): as the sequence (P18508 whole entry) above
GABA A receptor alpha-2/beta-2/gamma-2, sequence (P23576 whole entry): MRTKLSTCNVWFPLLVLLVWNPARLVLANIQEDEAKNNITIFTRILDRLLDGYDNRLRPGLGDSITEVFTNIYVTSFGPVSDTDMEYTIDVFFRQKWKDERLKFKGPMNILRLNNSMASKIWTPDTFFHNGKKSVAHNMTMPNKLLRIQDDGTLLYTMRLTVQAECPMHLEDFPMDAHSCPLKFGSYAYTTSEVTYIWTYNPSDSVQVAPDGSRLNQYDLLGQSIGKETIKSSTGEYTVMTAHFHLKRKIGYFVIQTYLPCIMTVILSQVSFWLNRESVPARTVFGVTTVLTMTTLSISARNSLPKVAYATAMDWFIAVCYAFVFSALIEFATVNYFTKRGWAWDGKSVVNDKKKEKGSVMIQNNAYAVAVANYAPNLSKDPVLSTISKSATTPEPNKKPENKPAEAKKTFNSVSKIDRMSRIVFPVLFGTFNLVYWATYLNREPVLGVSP
GABA A receptor alpha-2/beta-2/gamma-2, sequence (P63138 whole entry): as the sequence (P63138 whole entry) above

Row | SMILES | Ki [1] | further results
1 | O=C(NCc1ccsc1)C(=O)c1c[nH]c2ccccc12 | 0.212 µM | –
2 | O=C(NCc1cccnc1)C(=O)c1c[nH]c2ccccc12 | 0.105 µM | –
3 | O=C(NCc1ccncc1)C(=O)c1c[nH]c2ccc([N+](=O)[O-])cc12 | 0.77 µM | –
4 | O=C(NCc1ncc[nH]1)C(=O)c1c[nH]c2ccccc12 | 1.75 µM | –
5 | O=C(NCc1ccco1)C(=O)c1c[nH]c2ccc([N+](=O)[O-])cc12 | 0.0126 µM | Ki [2]: 0.02 µM; inhibition [3]: 28%; Ki [4]: 0.155 µM
6 | O=C(NCc1ccsc1)C(=O)c1c[nH]c2ccc([N+](=O)[O-])cc12 | 0.148 µM | –
7 | Cc1ccc(CNC(=O)C(=O)c2c[nH]c3ccccc23)o1 | 0.249 µM | –
8 | O=C(NCc1cccnc1)C(=O)c1c[nH]c2ccc([N+](=O)[O-])cc12 | 0.483 µM | –
9 | O=C(NCc1cc[nH]c1)C(=O)c1c[nH]c2ccccc12 | 0.204 µM | Ki [2]: 0.272 µM; inhibition [5]: 46%; Ki [6]: 0.681 µM
10 | O=C(NCc1cccs1)C(=O)c1c[nH]c2ccccc12 | 0.285 µM | –
11 | O=C(NCc1ccoc1)C(=O)c1c[nH]c2ccccc12 | 0.447 µM | –
12 | O=C(NCc1ccc[nH]1)C(=O)c1c[nH]c2ccc([N+](=O)[O-])cc12 | 0.033 µM | Ki [2]: 0.0735 µM; inhibition [3]: 5%; Ki [4]: 0.585 µM
13 | Cc1ccc(CNC(=O)C(=O)c2c[nH]c3ccc([N+](=O)[O-])cc23)o1 | 0.0156 µM | –
14 | O=C(NCc1ccncc1)C(=O)c1c[nH]c2ccccc12 | 0.426 µM | –
15 | O=C(NCc1cc[nH]c1)C(=O)c1c[nH]c2ccc([N+](=O)[O-])cc12 | 0.021 µM | Ki [2]: 0.0092 µM; Ki [6]: 1.6 µM; Ki [4]: 0.154 µM
16 | O=C(NCc1cc2ccccc2[nH]1)C(=O)c1c[nH]c2ccccc12 | 1.13 µM | –
17 | O=C(NCc1ccoc1)C(=O)c1c[nH]c2ccc([N+](=O)[O-])cc12 | 0.022 µM | Ki [2]: 0.0566 µM; inhibition [3]: 9%; Ki [4]: 0.236 µM
18 | O=C(NCc1ncc[nH]1)C(=O)c1c[nH]c2ccc([N+](=O)[O-])cc12 | > 10 µM | –
19 | O=C(NCc1cccs1)C(=O)c1c[nH]c2ccc([N+](=O)[O-])cc12 | 0.128 µM | –
20 | O=C(NCc1ccc[nH]1)C(=O)c1c[nH]c2ccccc12 | 0.531 µM | Ki [2]: 0.271 µM; inhibition [5]: 47%; Ki [6]: 1.5 µM
21 | Cn1cccc1CNC(=O)C(=O)c1c[nH]c2ccccc12 | 4.59 µM | –
22 | O=C(NCc1ccccn1)C(=O)c1c[nH]c2ccccc12 | 6 µM | –
23 | O=C(NCc1ccccn1)C(=O)c1c[nH]c2ccc([N+](=O)[O-])cc12 | 0.439 µM | –
24 | O=C(NCc1ccco1)C(=O)c1c[nH]c2ccccc12 | 0.324 µM | –
25 | O=C(NCc1cc2ccccc2[nH]1)C(=O)c1c[nH]c2ccc([N+](=O)[O-])cc12 | > 10 µM | –
26 | Cn1cccc1CNC(=O)C(=O)c1c[nH]c2ccc([N+](=O)[O-])cc12 | 0.135 µM | –
